Assay results reported in ChEMBL document CHEMBL4732105, “First orally bioavailable prodrug of proteolysis targeting chimera (PROTAC) degrades cyclin-dependent kinases 2/4/6 in vivo” (Eur J Med Chem, 2021).
Activity calls are given as the source filed them. The rule behind the calls is not given here.

Columns and labels:
[1] = tested on: B16-F10; assay: Induction of apoptosis in mouse B16F10 cells assessed as late apoptotic cells at 125 nM incubated for 48 hrs by Annexin V-FITC/PI staining based flow cytometry (reference value: 0.551%); format: functional
[2] = tested on: A-375; assay: Induction of apoptosis in human A-375 cells assessed as increase in bax level upto 2000 nM incubated for 48 hrs by Western blot analysis; format: functional, cell-based; conditions: dose nM <=2000, time 48.0 hrs
Method in brief: (§1)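 A375 and B16F10 cells incubated with compound for 48 h. Cleaved caspase-3, cleaved PARP, total P53, Bcl-2 and Bax measured by western blot.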

[3] = tested on: A-375; assay: Induction of apoptosis in human A-375 cells assessed as late apoptotic cells at 1000 nM incubated for 48 hrs by Annexin V-FITC/PI staining based flow cytometry (reference value: 3.28%); format: functional
[4] = tested on: A-375; assay: Induction of apoptosis in human A-375 cells assessed as viable cells at 1000 nM incubated for 48 hrs by Annexin V-FITC/PI staining based flow cytometry (reference value: 93.3%); format: functional; conditions: read-out: Activity
[5] = target: T1, Protein cereblon/Cyclin-dependent kinase 4 (Mus musculus) (UniProt P30285+Q8C7D2); assay: Protac activity at CRBN/CDK4 in mouse B16F10 cells assessed as induction of CDK4 protein degradation at 500 nM by Western blot analysis; format: cell-based; conditions: B16-F10, time hrs <=12, TDE = time-dependent effect
T1 sequence (P30285 whole entry, looked up): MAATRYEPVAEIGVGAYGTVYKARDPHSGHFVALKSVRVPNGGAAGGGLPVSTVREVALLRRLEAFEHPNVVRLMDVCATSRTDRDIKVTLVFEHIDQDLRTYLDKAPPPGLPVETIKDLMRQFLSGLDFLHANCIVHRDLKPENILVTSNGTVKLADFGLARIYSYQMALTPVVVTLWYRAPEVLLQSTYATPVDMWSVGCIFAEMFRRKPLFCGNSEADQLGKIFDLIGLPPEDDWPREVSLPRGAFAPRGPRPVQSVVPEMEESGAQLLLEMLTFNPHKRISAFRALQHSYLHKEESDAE
T1 sequence (Q8C7D2 whole entry, looked up): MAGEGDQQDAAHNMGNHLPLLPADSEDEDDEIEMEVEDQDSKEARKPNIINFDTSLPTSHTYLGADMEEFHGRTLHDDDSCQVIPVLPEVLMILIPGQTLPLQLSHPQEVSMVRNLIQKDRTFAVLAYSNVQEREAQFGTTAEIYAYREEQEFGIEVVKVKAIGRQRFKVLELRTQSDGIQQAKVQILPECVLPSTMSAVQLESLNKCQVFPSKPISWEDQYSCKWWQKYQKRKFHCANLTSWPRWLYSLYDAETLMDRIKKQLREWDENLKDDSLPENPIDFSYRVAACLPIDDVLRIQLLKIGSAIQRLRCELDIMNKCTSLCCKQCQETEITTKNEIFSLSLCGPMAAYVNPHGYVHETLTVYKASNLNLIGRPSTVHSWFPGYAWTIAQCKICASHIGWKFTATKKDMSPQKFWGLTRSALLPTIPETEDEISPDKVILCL
Method in brief: (§2)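 B16F10 and A375 cells treated with DMSO or serial dilutions of compound for 12 h (concentration series), or for the indicated times (time course). CDK2, CDK4 and CDK6 protein levels determined by western blot.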

[6] = target: T2, Protein cereblon/Cyclin-dependent kinase 2 (Mus musculus) (UniProt P97377+Q8C7D2); assay: Protac activity at CRBN/CDK2 in mouse B16F10 cells assessed as induction of CDK2 protein degradation at 100 nM for 6 hrsin presence of Pomalidomide by Western blot analysis; format: cell-based; conditions: B16-F10, time 6.0 hrs
T2 sequence (Q8C7D2 whole entry, looked up, other chains not shown): as the sequence (Q8C7D2 whole entry, looked up) above
Method in brief: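 B16F10 cells pre-treated 2 h with DMSO, pomalidomide (10 μM), MG132 (20 μM) or a parent CDK ligand, then exposed to 100 nM degrader for 6 h. CDK2/4/6 protein levels read by western blot.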

[7] = tested on: B16-F10; assay: Induction of cell cycle arrest in mouse B16-F10 cells assessed as accumulation at G2 phase at 100 uM incubated for 48 hrs by propidium iodide staining based flow cytometry (reference value: 18.22%); format: functional
[8] = tested on: A-375; assay: Induction of cell cycle arrest in human A-375 cells assessed as accumulation at G1 phase at 500 uM incubated for 48 hrs by propidium iodide staining based flow cytometry (reference value: 58.26%); format: functional
Method in brief: (§3)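 Tumor cells incubated 48 h in complete medium with compound or DMSO at various concentrations, stained with propidium iodide, and DNA content read by flow cytometry. G0/G1, S and G2/M fractions reported; mean ± SD, n = 3, Student's t-test.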

[9] = tested on: B16-F10; assay: Induction of apoptosis in mouse B16F10 cells assessed as early apoptotic cells at 250 nM incubated for 48 hrs by Annexin V-FITC/PI staining based flow cytometry (reference value: 3.52%); format: functional
[10] = tested on: A-375; assay: Induction of cell cycle arrest in human A-375 cells assessed as accumulation at G1 phase at 250 uM incubated for 48 hrs by propidium iodide staining based flow cytometry (reference value: 58.26%); format: functional; method in brief: as §3
[11] = target: Protein cereblon/Cyclin-dependent kinase 6 (Homo sapiens) (UniProt Q00534+Q96SW2); assay: Protac activity at CRBN/CDK6 in human A-375 cells assessed as induction of CDK6 protein degradation after 12 hrs by Western blot analysis; format: cell-based; conditions: dose 62.5-1000 nM; method in brief: as §2
Sequence of Protein cereblon/Cyclin-dependent kinase 6 (Homo sapiens) (Q00534 whole entry, looked up): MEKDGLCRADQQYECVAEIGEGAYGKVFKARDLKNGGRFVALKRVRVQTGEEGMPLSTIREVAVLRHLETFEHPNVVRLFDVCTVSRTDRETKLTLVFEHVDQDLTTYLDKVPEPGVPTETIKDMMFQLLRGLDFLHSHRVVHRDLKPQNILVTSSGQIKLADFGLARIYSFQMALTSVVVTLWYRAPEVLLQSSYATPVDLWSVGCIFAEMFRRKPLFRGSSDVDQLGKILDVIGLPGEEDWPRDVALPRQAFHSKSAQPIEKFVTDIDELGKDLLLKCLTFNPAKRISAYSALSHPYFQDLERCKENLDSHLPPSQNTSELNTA
Sequence of Protein cereblon/Cyclin-dependent kinase 6 (Homo sapiens) (Q96SW2 whole entry, looked up): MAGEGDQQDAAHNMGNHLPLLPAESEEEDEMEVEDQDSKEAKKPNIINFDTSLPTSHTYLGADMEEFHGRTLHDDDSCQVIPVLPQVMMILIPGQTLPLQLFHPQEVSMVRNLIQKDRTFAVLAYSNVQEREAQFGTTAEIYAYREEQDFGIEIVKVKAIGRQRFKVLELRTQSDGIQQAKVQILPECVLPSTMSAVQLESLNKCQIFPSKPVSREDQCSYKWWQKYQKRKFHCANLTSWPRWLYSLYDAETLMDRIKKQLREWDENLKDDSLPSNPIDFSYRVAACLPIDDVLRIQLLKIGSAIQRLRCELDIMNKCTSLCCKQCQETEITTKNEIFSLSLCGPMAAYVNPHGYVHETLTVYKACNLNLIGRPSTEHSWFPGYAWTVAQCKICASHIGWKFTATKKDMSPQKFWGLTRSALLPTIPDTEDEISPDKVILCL

[12] = tested on: A-375; assay: Induction of cell cycle arrest in human A-375 cells assessed as accumulation at G0/G1 phase upto […] incubated for 48 hrs by propidium iodide staining based flow cytometry; format: functional; method in brief: as §3
[13] = tested on: B16-F10; assay: Induction of cell cycle arrest in mouse B16-F10 cells assessed as accumulation at G1 phase at 100 uM incubated for 48 hrs by propidium iodide staining based flow cytometry (reference value: 52.59%); format: functional
[14] = Tmax in Sprague-Dawley rat at 200 mg/kg, po; format: ADME, organism-based; conditions: in vivo
Method in brief: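 SD rats, n = 3, single dose of prodrug: IV by tail vein at 10 mg/Kg, or PO at 200 mg/Kg. Plasma levels of prodrug and released active degrader followed over 0–12 h. Parameters derived by a non-compartmental model.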

[15] = tested on: B16-F10; assay: Induction of apoptosis in mouse B16F10 cells assessed as late apoptotic cells at 500 nM incubated for 48 hrs by Annexin V-FITC/PI staining based flow cytometry (reference value: 0.551%); format: functional
[16] = tested on: B16-F10; assay: Inhibition of colony formation in mouse B16F10 cells at 50 to 100 nM measured after 7 days by crystal violet staining based colony formation assay; format: functional, cell-based; conditions: dose 50-100 nM, time 7.0 day
Method in brief: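 Colony formation (long-term growth) assay in A375 and B16F10 cells under continuous compound exposure for 7 days, then clonogenic growth quantified. Mean ± SD, n = 3; Student's t-test.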

[17] = tested on: A-375; assay: Induction of apoptosis in human A-375 cells assessed as necrotic cells at 500 nM incubated for 48 hrs by Annexin V-FITC/PI staining based flow cytometry (reference value: 0.602%); format: functional
[18] = target: T3, Protein cereblon/Cyclin-dependent kinase 2 (Homo sapiens) (UniProt P24941+Q96SW2); assay: Protac activity at CRBN/CDK2 in human A-375 cells assessed as induction of CDK2 protein degradation after 12 hrs by Western blot analysis; format: cell-based; conditions: dose 62.5-1000 nM; method in brief: as §2
[19] = tested on: B16-F10; assay: Induction of apoptosis in mouse B16F10 cells assessed as increase in P-53 level upto 1000 nM incubated for 48 hrs by Western blot analysis; format: functional, cell-based; conditions: dose nM <=1000, time 48.0 hrs; method in brief: as §1
[20] = target: T2, Protein cereblon/Cyclin-dependent kinase 2 (Mus musculus); assay: Protac activity at CRBN/CDK2 in mouse B16F10 cells assessed as induction of CDK2 protein degradation after 12 hrs by Western blot analysis; format: cell-based; conditions: B16-F10, dose 62.5-1000 nM; method in brief: as §2
[21] = target: Protein cereblon/Cyclin-dependent kinase 6 (Mus musculus) (UniProt Q8C7D2+Q64261); assay: Protac activity at CRBN/CDK6 in mouse B16F10 cells assessed as induction of CDK6 protein degradation after 12 hrs by Western blot analysis; format: cell-based; conditions: B16-F10, dose 62.5-1000 nM; method in brief: as §2
Sequence of Protein cereblon/Cyclin-dependent kinase 6 (Mus musculus) (Q64261 whole entry, looked up): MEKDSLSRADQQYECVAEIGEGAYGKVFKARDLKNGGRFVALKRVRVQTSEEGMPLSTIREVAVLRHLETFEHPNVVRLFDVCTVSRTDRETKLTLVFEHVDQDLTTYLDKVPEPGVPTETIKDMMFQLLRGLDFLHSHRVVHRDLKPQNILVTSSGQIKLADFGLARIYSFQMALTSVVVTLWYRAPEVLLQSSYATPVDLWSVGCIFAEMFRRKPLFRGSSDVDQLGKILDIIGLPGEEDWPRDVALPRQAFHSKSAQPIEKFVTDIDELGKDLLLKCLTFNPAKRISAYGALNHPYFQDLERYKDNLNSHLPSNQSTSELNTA
Sequence of Protein cereblon/Cyclin-dependent kinase 6 (Mus musculus) (Q8C7D2 whole entry, looked up): as the sequence (Q8C7D2 whole entry, looked up) above

[22] = Cmax in Sprague-Dawley rat at 10 mg/kg, iv; format: ADME, organism-based; set-up: route intravenous, dose 10 mg/kg; conditions: in vivo
[23] = tested on: B16-F10; assay: Induction of apoptosis in mouse B16F10 cells assessed as viable cells at 500 nM incubated for 48 hrs by Annexin V-FITC/PI staining based flow cytometry (reference value: 95.9%); format: functional; conditions: read-out: Activity
[24] = tested on: B16-F10; assay: Induction of cell cycle arrest in mouse B16F10 cells assessed as accumulation at G2/M phase upto 100 uM incubated for 48 hrs by propidium iodide staining based flow cytometry; format: functional; conditions: dose microM <=100, time 48.0 hrs
[25] = target: T1, Protein cereblon/Cyclin-dependent kinase 4 (Mus musculus); assay: Protac activity at CRBN/CDK4 in mouse B16F10 cells assessed as induction of CDK4 protein degradation after 12 hrs by Western blot analysis; format: cell-based; conditions: B16-F10, dose 62.5-1000 nM; method in brief: as §2
[26] = tested on: B16-F10; assay: Induction of apoptosis in mouse B16F10 cells assessed as increase in bax level upto 1000 nM incubated for 48 hrs by Western blot analysis; format: functional, cell-based; conditions: dose nM <=1000, time 48.0 hrs; method in brief: as §1
[27] = target: T3, Protein cereblon/Cyclin-dependent kinase 2 (Homo sapiens); assay: Protac activity at CRBN/CDK2 in human A-375 cells assessed as induction of CDK2 protein degradation at 1000 nM by Western blot analysis; format: cell-based; conditions: time hrs <=12, TDE = time-dependent effect; method in brief: as §2

For CN(C)C(=O)c1cc2cnc(Nc3ccc(C(=O)NCCCCCCNc4cccc5c4C(=O)N(C4CCC(=O)NC4=O)C5=O)cc3)nc2n1C1CCCC1 (configuration not stated), the Activity [1] was 6.5%, the Activity [2] was “Active” and the Activity [3] was 14.8%. For the same compound, the viability at 1 µM [4] was 55.2%, the Activity [5] was “Tde” and the Activity [6] was “inactive”. For the same compound, the Activity [7] was 30.56%, the Activity [8] was 73.45% and the Activity [9] was 70.3%. The Activity [10] was 67.64%, the Activity [11] was “Dose-dependent effect” and the Activity [12] was “Active”. The Activity [13] was 52.42%, the Tmax [14] was 15 min and the Activity [15] was 1.63%. For the same compound, the inhibition [16] was “Active”, the Activity [17] was 0.153% and the Activity [18] was “Dose-dependent effect”. For the same compound, the Activity [19] was “Active”, the Activity [20] was “Dose-dependent effect” and the Activity [21] was “Dose-dependent effect”. For the same compound, the Cmax [22] was 59.9 µg/mL, the viability at 0.5 µM [23] was 4.73% and the Activity [24] was “Active”. For the same compound, the Activity [25] was “Dose-dependent effect”, the Activity [26] was “Active” and the Activity [27] was “Tde”.
